In series [1] the target is T1, Tyrosine-protein phosphatase non-receptor type 1 (Homo sapiens, UniProt P18031).
T1 sequence (P18031 whole entry): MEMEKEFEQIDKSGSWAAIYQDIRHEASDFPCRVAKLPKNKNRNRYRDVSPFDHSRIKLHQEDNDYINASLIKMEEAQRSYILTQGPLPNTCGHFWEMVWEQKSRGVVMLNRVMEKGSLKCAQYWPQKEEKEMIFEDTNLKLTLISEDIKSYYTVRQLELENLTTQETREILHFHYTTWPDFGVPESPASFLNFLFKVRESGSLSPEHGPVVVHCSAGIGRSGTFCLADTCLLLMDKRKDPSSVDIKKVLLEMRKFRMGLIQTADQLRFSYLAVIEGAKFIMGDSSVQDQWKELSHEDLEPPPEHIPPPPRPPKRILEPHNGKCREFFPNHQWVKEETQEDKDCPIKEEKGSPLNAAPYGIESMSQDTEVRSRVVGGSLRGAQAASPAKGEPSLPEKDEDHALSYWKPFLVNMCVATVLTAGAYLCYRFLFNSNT
Kind of series: Inhibition of PTP1B expressed in Escherichia coli assessed as p-nitrophenol release from pNPP substrate preincubated for 10 mins. In a few lines:
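IC50 values against the PTP panel, with enzymes prepared as described in the supplementary material. Values are means ± SD of two or more experiments.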

Series [2] has as its target T2, Peroxisome proliferator-activated receptor gamma (Homo sapiens) (UniProt P37231).
T2 sequence (whole entry): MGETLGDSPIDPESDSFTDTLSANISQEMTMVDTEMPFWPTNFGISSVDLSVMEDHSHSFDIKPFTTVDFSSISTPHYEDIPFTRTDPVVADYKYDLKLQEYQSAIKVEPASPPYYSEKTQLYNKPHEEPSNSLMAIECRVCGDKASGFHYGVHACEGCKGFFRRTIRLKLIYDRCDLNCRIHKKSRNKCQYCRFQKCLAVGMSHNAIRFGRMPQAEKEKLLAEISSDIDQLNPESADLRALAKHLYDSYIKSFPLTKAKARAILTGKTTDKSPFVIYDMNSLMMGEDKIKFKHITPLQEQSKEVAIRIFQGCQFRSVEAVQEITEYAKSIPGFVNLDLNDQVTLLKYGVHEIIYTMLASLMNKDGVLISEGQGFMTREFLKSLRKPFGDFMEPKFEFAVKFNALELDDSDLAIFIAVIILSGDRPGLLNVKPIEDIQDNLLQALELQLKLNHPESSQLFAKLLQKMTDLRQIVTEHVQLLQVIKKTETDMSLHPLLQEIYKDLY
Kind of series: Agonist activity at PPARgamma expressed in HepG2 cells co-expressing PPRE assessed as concentration required for maximal activation after 24 hrs by luciferase reporter gene assay. Format: functional, cell-based.

For series [3], the target named is T3, Peroxisome proliferator-activated receptor gamma (Homo sapiens, UniProt P37231).
T3 sequence (P37231 whole entry): T2 sequence (whole entry)
Kind of series: Agonist activity at PPARgamma expressed in HepG2 cells co-expressing PPRE assessed as transcriptional activation after 24 hrs by luciferase reporter gene assay. The series is classed as functional, cell-based. The procedure, abridged: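 HepG2 cells were transfected with a PPRE-driven luciferase reporter plus CMV-βGal. The basic luciferase reporter without a PPRE site served as the negative control. Compounds were added 6 h after transfection. Cells were lysed 24 h later. Luciferase activity was read on a luminometer and normalized to β-galactosidase for transfection efficiency. Two independent experiments; error as SEM.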

Series [4] deals with Mus musculus. Description: Antiobesity activity in high fat diet-fed diabetic C57BL/6J Jms Slc mouse model assessed as reduction in body weight at 2.6 mg/day administered with food for 4 weeks. The series is classed as functional. In a few lines: (§1)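 DIO male C57BL/6J Jms Slc mice were fed a 45%-fat HFD for 8 wk, then HFD with 0.1% w/w compound in feed (about 2.6 mg/day/mouse) for 4 wk. A 10%-fat LFD lean group ran throughout. Measures were weight gain, feed efficiency (weight gain/kcal ×100), and epididymal and retroperitoneal fat pad weights. n = 8/group; mean ± SEM; one-way ANOVA.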

The subject of series [5] is Mus musculus. Kind of series: Antiobesity activity in high fat diet-fed diabetic C57BL/6J Jms Slc mouse model assessed as weight gain/kcal at 2.6 mg/day administered with food for 4 weeks. Format: functional. In a few lines:
as §1

Series [6] deals with Mus musculus. Description: Antiobesity activity in high fat diet-fed diabetic C57BL/6J Jms Slc mouse model assessed as decrease in epididymal fat at 2.6 mg/day administered with food for 4 weeks. The series is classed as functional. In a few lines: as §1
In series [7] the test system is Mus musculus. Kind of series: Antiobesity activity in high fat diet-fed diabetic C57BL/6J Jms Slc mouse model assessed as decrease in retroperitoneal fat at 2.6 mg/day administered with food for 4 weeks. Format: functional. The procedure, abridged: as §1
Series [8] concerns Mus musculus. Description: Antiobesity activity in high fat diet-fed diabetic C57BL/6J Jms Slc mouse model assessed as decrease in total cholesterol level in serum at 2.6 mg/day administered with food for 4 weeks. The series is classed as functional. The procedure, abridged:
(§2)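 DIO mice were fed HFD for 8 wk, then HFD containing 0.1% w/w compound (about 2.6 mg/day/mouse) for 4 wk. At the end of feeding, mice were deprived of food overnight. Serum total cholesterol, triglyceride and NEFA were then measured. Values are mean ± SEM.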

The test system of series [9] is Mus musculus. Description: Antiobesity activity in high fat diet-fed diabetic C57BL/6J Jms Slc mouse model assessed as decrease in serum triglyceride level at 2.6 mg/day administered with food for 4 weeks. Format: functional. In a few lines: as §2
Series [10] has as its system Mus musculus. Description: Antiobesity activity in high fat diet-fed diabetic C57BL/6J Jms Slc mouse model assessed as decrease in non-esterified free fatty acid level in serum at 2.6 mg/day administered with food for 4 weeks. The series is classed as functional. In a few lines:
as §2

Series [11] deals with Mus musculus. Description: Antidiabetic activity in high fat diet-fed diabetic C57BL/6J Jms Slc mouse model assessed as normalization of blood glucose level at 2.6 mg/day administered with food for 4 weeks measured 60 mins after last dose by glucose tolerance test. Format: functional, organism-based. The procedure, abridged: (§3)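 Mice were male C57BL/6J Jms Slc, 5 wk old after 1 wk acclimatization. They were fed a 45%-fat HFD for 8 wk, then HFD with compound mixed in (1.0 g/kg diet, about 2.6 mg/day/mouse, 78 mg/day/kg) for 4 wk. Each mouse was fasted 6 h from the start of the light cycle and fasting glucose was measured. Glucose 1.0 g/kg was then given i.p., with readings at 60 and 90 min.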

Series [12] deals with Mus musculus. Description: Antidiabetic activity in high fat diet-fed diabetic C57BL/6J Jms Slc mouse model assessed as normalization of blood glucose level at 2.6 mg/day administered with food for 4 weeks measured 90 mins after last dose by glucose tolerance test. Format: functional, organism-based. In a few lines: as §3
Series [13] has as its target T4, Tyrosine-protein phosphatase non-receptor type 1 (Homo sapiens) (UniProt P18031).
T4 sequence (whole entry): T1 sequence (P18031 whole entry)
Description: Competitive inhibition of PTP1B expressed in Escherichia coli.

Series [14] concerns Mus musculus. Kind of series: Toxicity in high fat diet-fed diabetic C57BL/6J Jms Slc mouse model assessed as dark-brownish spots in liver at 4.8 mg/day administered with food for 4 weeks. Conditions: in vivo, po, 672 h.

pEC50, pIC50: −log10 of the molar value. Active and inactive are the calls of the source. The calls are words filed in the database; no cut-off is given here.

The term pIC50 denotes the negative decadic logarithm of the IC50, by convention in mol/L. With `O=C1NC(=O)/C(=C/c2ccc(OCc3ccc(F)cc3)cc2OCc2ccc(C(F)(F)F)cc2)S1`, the pIC50 in series [1] is 5.40. On the same count and under the same terms, next, `Cc1ccc(S(=O)(=O)Oc2ccc(/C=C3\SC(=O)NC3=O)c(OCc3ccc(NC(=O)c4cccc(C(F)(F)F)c4)cc3)c2)cc1`: 4.96; `O=C1NC(=O)/C(=C/c2ccc(OCc3ccc(C(F)(F)F)cc3)cc2OCc2ccc(C(F)(F)F)cc2)S1`: 5.05. Same read-out and setting: next, `O=C1NC(=O)/C(=C/c2ccc(OCc3ccc(NC(=O)c4cccc(C(F)(F)F)c4)cc3)cc2OCc2ccc(C(F)(F)F)cc2)S1`: 5.22. For `O=C1NC(=O)/C(=C/c2ccc(OCc3ccccc3)cc2OCc2ccccc2)S1`, the pIC50 in series [1] is 5.00. The same measure, in the same setting: for `O=C1NC(=O)/C(=C/c2ccc(OCc3ccccc3)cc2OCc2ccc(F)cc2)S1` the value was 5.05; for `CC(=O)Nc1ccc(COc2cc(OS(=O)(=O)c3ccc(C)cc3)ccc2/C=C2\SC(=O)NC2=O)cc1`, 4.48; for `O=C1NC(=O)/C(=C/c2ccc(OCc3ccccc3)cc2OCc2ccc(C(F)(F)F)cc2)S1`, 5.40. Regarding `O=C1NC(=O)/C(=C/c2ccc(OCc3ccc(F)cc3)cc2OCc2ccc(F)cc2)S1`, the pIC50 in [1] is 5.10. On the same count and under the same terms, next, `O=C1NC(=O)/C(=C/c2ccc(OS(=O)(=O)c3ccc(Br)cc3)cc2OCc2ccc(C(F)(F)F)cc2)S1`: 5.22; `O=C(O)COc1cc(OCc2ccccc2)ccc1/C=C1\SC(=O)NC1=O`: 3.87; `O=C1NC(=O)/C(=C/c2cc(Br)c(OCc3ccc(C(F)(F)F)cc3)cc2OCc2ccc(C(F)(F)F)cc2)S1`: 5.85. Still for that read-out and setting: for `Cc1ccc(S(=O)(=O)Oc2ccc(/C=C3\SC(=O)NC3=O)c(OCc3ccc(C(F)(F)F)cc3)c2)cc1` the value was 5.64. On to `O=C1NC(=O)/C(=C/c2ccc(OS(=O)(=O)c3ccc(Br)cc3)cc2OCc2ccc(S(=O)(=O)N3CCOCC3)cc2)S1`, for which, in series [1], the pIC50 is 4.85. Same read-out and setting: next, `O=C1NC(=O)/C(=C/c2ccc(OCc3ccc(S(=O)(=O)N4CCOCC4)cc3)cc2OCc2ccc(C(F)(F)F)cc2)S1`: 4.72; `O=C1NC(=O)/C(=C/c2ccc(OCc3ccc(F)cc3)cc2OCc2ccccc2)S1`: 5.05; `Cc1ccc(S(=O)(=O)Oc2cc(OCc3cc(C(F)(F)F)cc(C(F)(F)F)c3)c(/C=C3\SC(=O)NC3=O)cc2Br)cc1`: 5.70. Still for that read-out and setting: next, `O=C1NC(=O)/C(=C/c2ccc(OCc3cccnc3)cc2OCc2ccc(C(F)(F)F)cc2)S1`: 4.92.

Take `O=C1NC(=O)/C(=C/c2ccc(OCc3ccccn3)cc2OCc2ccc(C(F)(F)F)cc2)S1`: the pIC50 in series [1] was 4.92. A word on the pEC50: it is −log10 of the EC50, conventionally taken in molar units. Regarding `O=C1NC(=O)/C(=C/c2cc(Br)ccc2OCc2cc(C(F)(F)F)cc(C(F)(F)F)c2)S1`, the Activity is 4 µM in series [2]; 2.16 g with Mus musculus [4]; 1.27 g with Mus musculus [6]; 0.42 g with Mus musculus [7]; 125 mg/dL in the series on Mus musculus [8]; 78 mg/dL in the series with Mus musculus [9]. Besides, the Activity is 0.22 mM in the series on Mus musculus [10] and “Toxic” in the series with Mus musculus [14]. In addition, in [3], the pEC50 was 6.06. Also, the feed efficiency in the series on Mus musculus [5] is 0.68 g/100 kcal. The outcome in the series on Mus musculus [11] and in the series on Mus musculus [12] was Active. In addition, the inhibition entry in series [13] is “Active”.

In the case of `Cc1ccc(S(=O)(=O)Oc2ccc(/C=C3\SC(=O)NC3=O)c(OS(=O)(=O)c3ccc(C)cc3)c2)cc1`, in series [1], the pIC50 was 4.80.

The values are drawn from ChEMBL document CHEMBL1800016, “Novel thiazolidinedione derivatives with anti-obesity effects: dual action as PTP1B inhibitors and PPAR-γ activators” (Bioorg Med Chem Lett, 2010).
